Here are results for 20 molecules from ChEMBL document CHEMBL5329220, “Discovery of pyrazolopyrimidines that selectively inhibit CSF-1R kinase by iterative design, synthesis and screening against glioblastoma cells” (RSC Med Chem, 2023).

pEC50: −log10 of the molar value. Calls of active or inactive are those of the source. The rule behind the calls is not given here.

In experiment [1] the test system is T98. As to the kind of experiment: Antiproliferative activity against human T98 cells assessed as reduction in cell viability at 3 to 30 uM incubated for 5 days by PrestoBlue reagent based fluorescence assay. The format is functional. Conditions: dose 3-30 µM, time 5.0 day. Summed up:
(§1)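 U87 (1×10^3/well) and T98 (5×10^2/well) cells in DMEM with 10% FBS and 2 mM L-glutamine, grown 48 h at 37 °C, 5% CO2, then medium replaced. Compounds added from 20× intermediate dilutions at 3, 10 and 30 μM for 5 d, in triplicate; DMSO 0.1% v/v control. PrestoBlue 60–90 min, fluorescence ex 540/em 590 nm. Normalised to untreated cells; 4-parameter logistic fit, minimum constrained to zero.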

Experiment [2] has as its system U-87 MG. In words: Antiproliferative activity against human U87 cells assessed as reduction in cell viability incubated for 5 days by PrestoBlue reagent based fluorescence assay. It counts as functional, U-87MG ATCC. Conditions: 120 h. Summed up: (§2)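 Cells seeded in DMEM/10% FBS/2 mM L-glutamine (U87 1×10^3, T98 5×10^2 per well), allowed 48 h at 37 °C, then given fresh medium plus compound from 20× intermediate stocks; untreated wells had 0.1% v/v DMSO. After 5 d, PrestoBlue reading (ex 540, em 590 nm, 60–90 min). EC50 from 4-parameter logistic fit of values normalised to untreated cells, bottom fixed at zero.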

The subject of experiment [3] is T98. As to the kind of experiment: Antiproliferative activity against human T98 cells assessed as reduction in cell viability incubated for 5 days by PrestoBlue reagent based fluorescence assay. The format is functional. Conditions: T98, 120 h. The gist of the method:
as §2

Experiment [4] has as its system U-87 MG. In words: Antiproliferative activity against human U87 cells assessed as reduction in cell viability incubated at 3 to 30 uM for 5 days by PrestoBlue reagent based fluorescence assay. The format is functional. Conditions: U-87MG ATCC, dose 3-30 µM, time 5.0 day. Summed up: as §1
Experiment [5] concerns E21. In words: Antiproliferative activity against human E21 cells assessed as reduction in cell survival incubated for 72 hrs by Hoechst staining based nuclei count assay.
In experiment [6] the test system is E31. In words: Antiproliferative activity against human E31 cells assessed as phenotypic change at 1 to 5 uM incubated for 72 hrs in presence of INK128 by Hoechst 33342/ Alexa Fluor 488 staining based PCA analysis. It counts as functional, cell-based. Conditions: dose 1-5 µM. Summed up:
(§3)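 Patient-derived glioma stem cells kept in laminin-coated DMEM/F12 with FGF, EGF, B27 and N2, plated at 500–1500 cells/well on laminin (10 μg mL−1). After overnight attachment, dosed in triplicate with 0.1% DMSO final, 72 h at 37 °C. Live MitoTracker DeepRed (final 300 nM, 30 min), formaldehyde fixation (final 4%), Cell Painting staining and imaging, CellProfiler features, PCA of phenotypic profiles.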

Experiment [7] concerns E57. In words: Antiproliferative activity against human E57 cells assessed as phenotypic change at 1 to 2.5 uM incubated for 72 hrs in presence of INK128 by Hoechst 33342/ Alexa Fluor 488 staining based PCA analysis. To be noted: dose 1-2.5 µM.
Experiment [8] relates to E21. In words: Antiproliferative activity against human E21 cells assessed as phenotypic change at 1 to 5 uM incubated for 72 hrs in presence of INK128 by Hoechst 33342/ Alexa Fluor 488 staining based PCA analysis. The format is functional, cell-based. Conditions: dose 1-5 µM. The gist of the method:
as §3

Experiment [9] has as its system E57. In words: Antiproliferative activity against human E57 cells assessed as reduction in cell viability at 0.01 to 10 uM incubated for 72 hrs by Hoechst staining based nuclei count assay. To be noted: dose 0.01-10 µM.
For experiment [10], the system named is E21. In words: Antiproliferative activity against human E21 cells assessed as reduction in cell viability at 0.01 to 10 uM incubated for 72 hrs by Hoechst staining based nuclei count assay. To be noted: dose 0.01-10 µM.

`CCOC(=O)C1CCN(CC#Cc2nn(CC3CCCC3)c3nc(NC)ncc23)CC1`: the outcome in experiment [1] was Active. Same read-out and setting: the value for `CNc1ncc2c(C#CCN3CCCC(N(C)C)C3)nn(C3CCCC3)c2n1` (stereo not given) was “Active”; that for `CNc1ncc2c(C#CCN3CCCC(N(C)C)C3)nn(CC3CCCCC3)c2n1` (stereo not given) was “Active”. As a reminder, the pEC50 is the negative decadic logarithm of the EC50, by convention in mol/L. On to `CNc1ncc2c(C#CCN3CCCC(N(C)C)C3)nn(CC3CCCC3)c2n1` (racemic), for which the values for the pEC50 in experiment [2] and in experiment [3] were 5.30 and 4.97, respectively. For the molecule `CN(C)C1CCCN(CC#Cc2nn(C3CCCC3)c3nc(NC(C)(C)C)ncc23)C1` (stereo not given), the result in experiment [4] and in experiment [1] was Active. The Activity entry in experiment [5] is “Dose-Dependent Effect”.

`CN(C)C1CCCN(CC#Cc2nn(CC3CCCC3)c3nc(NC(C)(C)C)ncc23)C1` (stereo not given): in [3], the pEC50 was more than 5.40. With `CNc1ncc2c(C#CCN3CCCCCC3)nn(CC3CCCC3)c2n1`, the pEC50 in [3] is 5.34.

`CN(C)C1CCCN(CC#Cc2nn(CC3CCCCC3)c3nc(NC(C)(C)C)ncc23)C1` (stereo not given): the outcome in [4] and in experiment [1] was Active. With `CC1CCN(CC#Cc2nn(CC3CCCC3)c3ncnc(N)c23)CC1`, the pEC50 in experiment [2] and in experiment [3] was more than 4.52 each time. For the molecule `CN(C)C1CCN(CC#Cc2nn(C3CCCCC3)c3nc(NC(C)(C)C)ncc23)C1` (stereo not given), the values for the pEC50 in experiment [2] and in experiment [3] were 5.57 and 5.60, respectively. In addition, the Activity result in [5] is “Dose-Dependent Effect”. On to `CNc1ncc2c(C#CCN3CCC(NC(C)=O)CC3)nn(CC3CCCC3)c2n1`, for which the result in experiment [1] was Active.

With `Cn1nnc2c(C(N)=O)ncn2c1=O`, the outcome in experiment [4] was Active.

`CCOC(=O)N1CCN(CC#Cc2nn(CC3CCCC3)c3nc(NC)ncc23)CC1`: in experiment [1], the result was Active. On to `CCC(CC)Nc1ncc2c(C#CCN3CCCC(N(C)C)C3)nn(CC3CCCC3)c2n1` (stereo not given), for which the Activity result in experiment [5] is “Dose-Dependent Effect”. Also, the pEC50 in experiment [3] is more than 5.40. As for `CNc1ncc2c(C#CCN3CCC(N(C)C)CC3)nn(CC3CCCC3)c2n1`, the pEC50 is 4.80 in experiment [2] and 4.83 in experiment [3]. Consider `CN(C)C1CCCN(CC#Cc2nn(C3CCCCC3)c3nc(NC(C)(C)C)ncc23)C1` (stereo not given), for which the result in experiment [4] and in [1] was Active. As for `CCCNc1ncc2c(C#CCN3CCCC(N(C)C)C3)nn(CC3CCCC3)c2n1` (stereo not given), the pEC50 in experiment [3] is more than 5.40. For `CN(C)C1CCCN(CC#Cc2nn(CC3CCCC3)c3nc(NCc4ccccc4)ncc23)C1` (stereo not given), the pEC50 in experiment [3] is more than 5.40. For `CN(C)C1CCN(CC#Cc2nn(C3CCCC3)c3nc(NCc4ccccc4)ncc23)C1` (stereo not given), the pEC50 in experiment [3] is 5.70. Besides, the result in [6], in experiment [7], in experiment [8], in experiment [9] and in experiment [10] was Active. For the molecule `CNc1ncc2c(C#CCN3CCCC(N(C)C)C3)nn(C3CCCCC3)c2n1` (stereo not given), in [1], the outcome was Active.
